SMILES strings stand for the structures.

Results on four compounds are retold here after paper PMC10401072 (Cancer discovery, 2023).

Series [1] concerns pERK in ex vivo CSF1-stimulated peripheral blood monocytes. The series is described as follows: Patient pharmacodynamic assessment. Set-up: species or system human. Conditions: ALK NSCLC patient; 20 mg; 4 hours after dosing on C1D1. In a few lines: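 Patient whole blood was shipped refrigerated the same day and processed within a 24 h stability window. Ex vivo stimulation used 9 ng/mL recombinant human M-CSF for 12 min at room temperature, with unstimulated control. Staining with CD45, CD14, ERK1/2 and pERK1/2 (T202/Y204) antibodies ran 30 min in the dark. Flow cytometry excluded doublets and gated CD45+CD14+ monocytes. pERK1/2 MFI was normalized to the unstimulated sample.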

In series [2] the test system is pERK in MIA PaCa-2 tumors. The series is described as follows: Animal PK/PD study: pERK in tumors. Type of series: in vivo, mouse. Conditions: single oral dose 30 mg/kg. In outline: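 Female Foxn1nu mice bearing subcutaneous right-flank xenografts (5 × 10^6 cells) grown to about 500 mm3 and randomized by size into groups of three. Each received one 30 mg/kg oral gavage dose in 20% hydroxypropyl-β-cyclodextrin/50 mmol/L citric acid, pH 4. Tumors were taken at 1, 8, 24 and 48 h and lysed in NP-40 buffer. pERK was immunoblotted in 250 μg lysate, normalized to GAPDH and vehicle controls, as POC.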

Series [3] deals with metastatic BRAF V600E colorectal cancer. The series is described as follows: Phase 1 trial tumor response. It counts as in vivo, human. Conditions: after 6 weeks monotherapy; new lesions. In a few lines:
(§1)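 Tumor response was assessed by CT imaging every 6 weeks per RECIST v1.1 during oral monotherapy (powder in capsule) on the phase I trial.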

The test system of series [4] is EML4-ALK fusion-positive NSCLC. It counts as in vivo, human. Conditions: after 6 weeks monotherapy, 20 mg BIW.
Series [5] is described as follows: Patient pharmacokinetic assessment. It counts as in vivo, human. In a few lines:
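Compound was given as powder in capsule. Plasma was sampled before treatment and at set intervals after dosing on cycle 1 days 1 and 18 at the starting monotherapy dose. Drug level was measured by a validated LC-MS/MS assay.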

For series [6], the system named is GOPC-ROS1 fusion-positive pancreatic adenocarcinoma. Description: Phase 1 trial tumor response. It counts as in vivo, human.
A short description of series [7]: Phase 1 trial safety. Type of series: in vivo, human. Particulars: single patient, monotherapy followed by combination, first dose level. In a few lines: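 Lead-in monotherapy ran 2 cycles/6 weeks. Matched targeted therapy was then added at labeled doses upon radiographic progression, if no ongoing grade ≥3 toxicity or DLT. The SHP2 inhibitor restarted one dose level below the highest safe monotherapy dose. Intrapatient escalation was allowed after 1 cycle. Adverse events were graded by CTCAE v5.0, and dose changes followed a prescribed algorithm.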

Series [8] relates to KRAS G12D mutant low-grade serous ovarian cancer. The series is described as follows: Phase 1 trial tumor response. Type of series: in vivo, human. Particulars: after 6 weeks of monotherapy. In a few lines: as §1
The conditions of series [9]: cited from earlier work.

Take `Nc1nccc(Sc2cnc(N3CCC4(CC3)Cc3ccccc3[C@H]4N)nn2)c1Cl` [PF-07284892]: the “decrease in pERK levels in peripheral blood monocytes” value in [1] came out at 80%. Further, the “suppression of pERK in tumors” value in series [2] is on record as “significant suppression”. In addition, the “change in target lesions” value in [3] is listed as “+43%”. Also, in series [4], the “change in target lesions on CT” value is recorded as “+50%”. The “response (RECIST 1.1)” value in series [4] is given as “progressive disease”. Besides, the “plasma level of PF-07284892” value in [5] (ALK NSCLC patient, 20 mg orally BIW, 4 hours after C1D1 dose) worked out at 41 ng/mL; in [5] (ALK NSCLC patient, 20 mg orally BIW, pre-dose C1D18, 3 days after prior dose) it was 29 ng/mL; in series [5] (BRAF V600E CRC patient, 20 mg BIW, C1D1), 56 ng/mL; in [5] (BRAF V600E CRC patient, 20 mg BIW, C1D18), 35 ng/mL. Moreover, the “change in two target lesion liver metastases” value in [6] (after 6 weeks of monotherapy) was “+26%”. Moreover, the “dose-limiting toxicities (DLTs)” value in series [7] is reported as “no DLTs”. For the same compound, the “tumor growth in two target lesions” value in series [8] was “+6%”.

Take `C[C@@H]1OCC2(CCN(c3cnc(Sc4ccnc(N)c4Cl)c(N)n3)CC2)[C@@H]1N` [TNO155]: in series [9], the “monotherapy activity in FIH trials” value was “limited monotherapy activity”.

For `Cc1nc(N2CCC3(CC2)CO[C@@H](C)[C@H]3N)c(CO)nc1Sc1ccnc(N)c1Cl` [RMC-4630], the “monotherapy activity in FIH trials” value in series [9] is on record as “limited monotherapy activity”.

In the case of `C[C@H]1CNC(=O)c2cnn3ccc(nc23)N[C@H](C)c2cc(F)ccc2O1` [repotrectinib, reference compound], the “time to progression on previous therapy” value in series [6] (pre-study therapy, patient history) is ~ 10 months.
